This is an account of results in ChEMBL document CHEMBL1123173, “Synthesis and antiherpes virus activity of phosphate and phosphonate derivatives of 9-[(1,3-dihydroxy-2-propoxy)methyl]guanine” (1986).

Active and inactive are the calls of the source. The rule behind the calls is not given here.

The subject of assay [1] is Vero. The experiment in a line: In vitro antiviral activity was measured against HSV-1(F) in Vero cells. It is filed as functional. The settings on record: Chlorocebus sabaeus, read-out: ID50 (the source's name).
The test system of assay [2] is Mus musculus. The experiment in a line: Effect of subcutaneous treatment with compound on HSV-2 induced mortality in mice at 5 mg/kg dose; 2/15. It is filed as functional. The essentials:
(§1)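 Female Swiss-Webster mice, about 20 g, challenged intraperitoneally with 5×10^4 PFU of HSV-2 strain G (about ten LD50). Subcutaneous dosing once daily for 4 days, beginning 24 h after infection, with a saline control group. 15 mice per group. Survivor numbers were compared by Fisher exact test and mean survival time (± SD) by Mann-Whitney U test. NS means p > 0.05.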

Assay [3] concerns Mus musculus. Nature of the assay: Effect of subcutaneous treatment with compound on HSV-2 induced mortality in mice at 15 mg/kg dose; NS=Not significant. It is filed as functional, organism-based. Details: dose 15 mg/kg. The essentials:
as §1

Assay [4] has as its system Mus musculus. Nature of the assay: Effect of subcutaneous treatment with compound on HSV-2 induced mortality in mice at 15 mg/kg dose; 0/15. It is filed as functional. The essentials: as §1
In assay [5] the test system is Mus musculus. Nature of the assay: Effect of subcutaneous treatment with compound on HSV-2 induced mortality in mice at 30 mg/kg dose. Type of assay: functional. Summed up:
as §1

Assay [6] concerns Mus musculus. The experiment in a line: Effect of subcutaneous treatment with compound on HSV-2 induced mortality in mice at 30 mg/kg dose; 2/15. It is filed as functional. The essentials:
as §1

Assay [7] deals with Vero. Nature of the assay: In vitro antiviral activity was measured against HSV-1 (F delta 305) in Vero cells. The settings on record: Chlorocebus sabaeus, read-out: ID50 (the source's name). Type of assay: functional.
Assay [8] relates to Mus musculus. Nature of the assay: Effect of subcutaneous treatment with compound on HSV-2 induced mortality in mice at 30 mg/kg dose; NS=Not significant. Type of assay: functional, organism-based. Details: dose 30 mg/kg. The essentials: as §1
The subject of assay [9] is Vero. The experiment in a line: In vitro antiviral activity was measured against HSV-2(G) in Vero cells. Type of assay: functional. As to conditions: Chlorocebus sabaeus, read-out: ID50 (the source's name).
In assay [10] the test system is Mus musculus. Nature of the assay: (§2) Effect of subcutaneous treatment with compound on HSV-2 induced mortality in mice at 5 mg/kg dose; NS=Not significant. It is filed as functional, organism-based. Also noted: dose 5 mg/kg. Summed up: as §1
In assay [11] the test system is Mus musculus. Nature of the assay: Effect of subcutaneous treatment with compound on HSV-2 induced mortality in mice at 15 mg/kg dose. It is filed as functional. The essentials:
as §1

Assay [12] relates to Mus musculus. The description is as §2. Type of assay: functional, organism-based. Details: dose 5 mg/kg. Summed up:
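Female Swiss-Webster mice (ca. 20 g) infected intraperitoneally with 5×10^4 PFU HSV-2 strain G (about ten 50% lethal doses). Subcutaneous dosing once daily for 4 days, starting 24 h postinfection; saline controls. Survivors/total recorded, Fisher exact test for survival; mean survival time (± standard deviation) compared by Mann-Whitney U test.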
The source holds these as a separate data set.

For the next assay, the system named is MRC5. The experiment in a line: In vitro antiviral activity was measured against HCMV(AD-169) in MRC5 cells. It is filed as functional. As to conditions: Homo sapiens, read-out: ID50 (the source's name).
Assay [13] deals with Vero. Nature of the assay: In vitro antiviral activity was measured against HSV-1 (MP-PAA/DHPG) in Vero cells. Type of assay: functional. As to conditions: Chlorocebus sabaeus, read-out: ID50 (the source's name).
Assay [14] concerns Mus musculus. The experiment in a line: (§3) Effect of oral treatment with compound on HSV-2 induced mortality in mice at 5 mg/kg dose; NS=Not significant. It is filed as functional, organism-based. Details: dose 5 mg/kg. The essentials:
(§4)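 Female Swiss-Webster mice, about 20 g, infected intraperitoneally with 5×10^4 PFU of HSV-2 strain G (about ten LD50). Oral dosing once every 24 h for 4 days, starting 24 h post-infection, with a saline-treated control group. Groups of 19–20 mice. Survivors were scored and compared by Fisher exact test. Mean survival time (days ± SD) was compared by Mann-Whitney U test. NS means p > 0.05.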

Assay [15] has as its system Mus musculus. The assay is described as §3. Details: dose 5 mg/kg. Type of assay: functional, organism-based. Summed up: (§5)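 Female Swiss-Webster mice (ca. 20 g) infected intraperitoneally with 5×10^4 PFU HSV-2 strain G (about ten 50% lethal doses). Oral dosing once every 24 h for 4 days, starting 24 h postinfection; saline controls. Survivors/total recorded, survivor increase tested by Fisher exact test; mean survival time (days ± standard deviation) compared by Mann-Whitney U test.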
The source holds these as a separate data set.

The test system of assay [16] is Mus musculus. The experiment in a line: Effect of oral treatment with compound on HSV-2 induced mortality in mice at 20 mg/kg dose; 3/20. It is filed as functional. Summed up: as §4
Assay [17] has as its system Mus musculus. The experiment in a line: Effect of oral treatment with compound on HSV-2 induced mortality in mice at 5 mg/kg dose; 3/20. Type of assay: functional. The essentials:
as §4

Assay [18] relates to Mus musculus. Nature of the assay: (§6) Effect of oral treatment with compound on HSV-2 induced mortality in mice at 10 mg/kg dose; NS=Not significant. Details: dose 10 mg/kg. Type of assay: functional, organism-based. The essentials: as §5
The subject of assay [19] is Mus musculus. Nature of the assay: (§7) Effect of oral treatment with compound on HSV-2 induced mortality in mice at 20 mg/kg dose; NS=Not significant. It is filed as functional, organism-based. Also noted: dose 20 mg/kg. The essentials:
as §4

The subject of assay [20] is Mus musculus. Nature of the assay: Effect of on mean survival time upon oral treatment on HSV-2 induced mortality in mice at 10 mg/kg dose. It is filed as functional. The essentials: as §4
The subject of assay [21] is Mus musculus. The experiment in a line: Effect of on mean survival time upon oral treatment on HSV-2 induced mortality in mice at 5 mg/kg dose. Type of assay: functional. The essentials: as §4
Assay [22] concerns Mus musculus. The experiment in a line: Effect of on mean survival time upon oral treatment on HSV-2 induced mortality in mice at 20 mg/kg dose. It is filed as functional. The essentials: as §4
In assay [23] the test system is Vero. The experiment in a line: In vitro anticellular activity was measured against vero cells. Type of assay: functional. The settings on record: Chlorocebus sabaeus, read-out: ID50 (the source's name). Summed up:
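Cell proliferation assay in uninfected Vero cells.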

Assay [24] concerns Mus musculus. The experiment in a line: Effect of oral treatment with compound on HSV-2 induced mortality in mice at 10 mg/kg dose; 0/20. It is filed as functional. The essentials: as §4
In assay [25] the test system is Mus musculus. The assay is described as §7. It is filed as functional, organism-based. Also noted: dose 20 mg/kg. Summed up: as §5
This is another data set of the same source.

For assay [26], the system named is Mus musculus. Described as §6. It is filed as functional, organism-based. Also noted: dose 10 mg/kg. The essentials: as §4
This is another data set of the same source.

For assay [27], the system named is Mus musculus. Nature of the assay: Effect of oral treatment with compound on HSV-2 induced mortality in mice at 5 mg/kg dose. It is filed as functional. Summed up: as §4
Assay [28] deals with Mus musculus. The experiment in a line: Effect of oral treatment with compound on HSV-2 induced mortality in mice at 10 mg/kg dose. It is filed as functional. The essentials: as §4
The subject of assay [29] is Mus musculus. Nature of the assay: Effect of oral treatment with compound on HSV-2 induced mortality in mice at 20 mg/kg dose; 6/20. Type of assay: functional. Summed up: as §4
The subject of assay [30] is Mus musculus. The experiment in a line: Effect of oral treatment with compound on HSV-2 induced mortality in mice at 10 mg/kg dose; 4/20. It is filed as functional. The essentials:
as §4

The test system of assay [31] is Mus musculus. The experiment in a line: Effect of oral treatment with compound on HSV-2 induced mortality in mice at 20 mg/kg dose. It is filed as functional. The essentials: as §4

On to `Nc1nc(N)c2ncn(COC3COP(=O)(O)OC3)c2n1` (stereo not given), for which the IC50 in the assay with Vero [1] was 125 µM; in the assay on Vero [7], 80 µM; in the assay with Vero [9], > 100 µM. Also, the Survivors was 2 with Mus musculus [2], 0 with Mus musculus [4] and 2 in the assay on Mus musculus [6]. The Survivor increase entry in the assay with Mus musculus [3], in the assay on Mus musculus [8] and in the assay on Mus musculus [10] was “inactive” throughout. Besides, the MST increase with Mus musculus [5] was 0.01; in the assay with Mus musculus [11], 0.025. The MST increase entry in the assay on Mus musculus [12] is “inactive”.

As for `Nc1nc(O)c2ncn(COC(CO)CCP(=O)(O)O)c2n1` (stereo not given), the IC50 is 10 µM with MRC5; 28 µM with Vero [1]; > 200 µM with Vero [13]; 50 µM with Vero [7]; > 100 µM in the assay on Vero [9]; > 1000 µM in the assay on Vero [23]. For the same molecule, the Survivor increase result in the assay with Mus musculus [14], in the assay on Mus musculus [19] and in the assay on Mus musculus [26] was “inactive” in each case. The MST increase entry with Mus musculus [15], with Mus musculus [18] and with Mus musculus [25] was “inactive” in each case. Also, the Survivors in the assay with Mus musculus [16] is 3; in the assay on Mus musculus [17], 3; in the assay with Mus musculus [24], 0. Besides, the MST in the assay on Mus musculus [20] was 8.3 days; with Mus musculus [21] it was 8.2 days; in the assay with Mus musculus [22], 8.3 days.

For `Nc1ncnc2c1ncn2COC1COP(=O)(O)OC1` (stereo not given), the IC50 in the assay on Vero [1] was 600 µM; in the assay on Vero [9], > 1000 µM.

With `Nc1nc(O)c2ncn(COC(COP(=O)(O)O)COP(=O)(O)O)c2n1`, the IC50 with MRC5 is 8 µM; in the assay on Vero [1] it was 0.4 µM; in the assay with Vero [13], > 200 µM; with Vero [7], 13 µM; in the assay on Vero [9], 5 µM; in the assay on Vero [23], 800 µM. Besides, the Survivors in the assay on Mus musculus [27] worked out at 8; in the assay on Mus musculus [29] it was 6; in the assay on Mus musculus [30], 4. Besides, the Survivor increase entry in the assay on Mus musculus [14], in the assay on Mus musculus [19] and with Mus musculus [26] was “inactive” each time. Also, the MST increase result in the assay on Mus musculus [15] was “inactive”. Further, the MST increase with Mus musculus [28] was <0.05. Besides, the values for the MST in the assay with Mus musculus [20], in the assay with Mus musculus [21] and with Mus musculus [22] were 10.8 days, 9.6 days and 10.6 days, respectively. Also, the “p-value for mean survival time increase” value in the assay on Mus musculus [31] is reported as <0.02.
